pIC50: −log10 of the molar value.
Assays:
[1] = molecular target: Indoleamine 2,3-dioxygenase 1 (Mus musculus, UniProt P28776); experiment: Inhibition of mouse IDO-1 using tryptophan as substrate after 22 mins by LC-MS/MS method
[2] = Inhibition of dog IDO-1 using tryptophan as substrate after 22 mins by LC-MS/MS method
[3] = Chemical stability in phosphate buffer saline at pH 7.4 assessed as parent compound remaining after 48 hrs; format: physicochemical; settings: phosphate buffered saline, read-out: Stability
Procedure, shortened: (§1)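 (R)-enantiomer incubated for 48 h in phosphate-buffered saline (pH 7.4) or in mouse, rat, dog or acidified dog plasma. The (R)-enantiomer remaining and (S)-enantiomer formed were quantified (%) by chiral LC/MS-MS.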

[4] = Metabolic stability in mouse plasma assessed as parent compound remaining after 48 hrs; format: ADME, cell-free; settings: read-out: Stability
Procedure, shortened: (§2)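 Active enantiomer incubated 48 h in mouse, dog or rat plasma, or in dog plasma that had been acidified; remaining enantiomer and formed antipode measured by chiral LC/MS-MS.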

[5] = Metabolic stability in dog plasma assessed as parent compound remaining after 48 hrs; format: ADME, cell-free, Canis lupus familiaris; settings: read-out: Stability; procedure, shortened: as §2
[6] = Metabolic stability in rat plasma assessed as parent compound remaining after 48 hrs; format: ADME, cell-free; settings: read-out: Stability; procedure, shortened: as §2
[7] = Metabolic stability in dog acidified plasma assessed as parent compound remaining after 48 hrs; format: ADME, cell-free, Canis lupus familiaris; settings: read-out: Stability; procedure, shortened: as §2
[8] = Fraction unbound in human plasma after 48 hrs; format: ADME, cell-free
[9] = AUC (infinity) in rat at 1 mg/kg, iv; format: ADME, organism-based; design: dose 1 mg/kg, time infinity, route intravenous; settings: in vivo
[10] = AUC (infinity) in dog at 1 mg/kg, iv; format: ADME, organism-based, Canis lupus familiaris; design: dose 1 mg/kg, route intravenous, time infinity; settings: in vivo
[11] = AUC (infinity) in cynomolgus monkey at 1 mg/kg, iv; format: ADME, organism-based, Macaca fascicularis; design: dose 1 mg/kg, route intravenous, time infinity; settings: in vivo
[12] = test system: Rattus norvegicus; experiment: AUC (infinity) in rat assessed as (S)-3-(5-fluoro-1H-indol-3-yl)pyrrolidine-2,5-dione at 1 mg/kg, iv; format: ADME, organism-based; design: dose 1 mg/kg, time infinity, route intravenous; settings: in vivo
Procedure, shortened: (§3)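 Pure active (R)-enantiomer given IV at 1 mg/kg to rat, dog and monkey. Exposure (AUCinf) of the (R)- and (S)-enantiomers measured; their AUC ratio reported as an index of in vivo interconversion.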

[13] = test system: Canis familiaris; experiment: AUC (infinity) in dog assessed as (S)-3-(5-fluoro-1H-indol-3-yl)pyrrolidine-2,5-dione at 1 mg/kg, iv; format: ADME, organism-based, Canis lupus familiaris; design: dose 1 mg/kg, route intravenous, time infinity; settings: in vivo; procedure, shortened: as §3
[14] = test system: Cynomolgus monkey; experiment: AUC (infinity) in cynomolgus monkey assessed as (S)-3-(5-fluoro-1H-indol-3-yl)pyrrolidine-2,5-dione at 1 mg/kg, iv; format: ADME, organism-based, Macaca fascicularis; design: dose 1 mg/kg, route intravenous, time infinity; settings: in vivo; procedure, shortened: as §3
[15] = test system: Cynomolgus monkey; experiment: Drug metabolism in cynomolgus monkey assessed as (S)-3-(5-fluoro-1H-indol-3-yl)pyrrolidine-2,5-dione formation at 10 mg/kg, po; format: ADME, organism-based, Macaca fascicularis; settings: in vivo
Procedure, shortened: (§4)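 (R)-enantiomer or racemate dosed orally at 10 mg/kg to monkeys. Total plasma concentrations of each enantiomer were followed over time.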

[16] = Drug metabolism in human hepatocytes in presence of CYP inhibitor ABT; format: ADME, cell-based, Hepatocyte; settings: with ABT (CYP inhibitor), read-out: Drug metabolism
[17] = Drug metabolism in human hepatocytes in absence of CYP inhibitor ABT; format: ADME, cell-based, Hepatocyte; settings: read-out: Drug metabolism
[18] = molecular target: Indoleamine 2,3-dioxygenase 1 (Homo sapiens, UniProt P14902); experiment: Inhibition of human recombinant IDO-1 using L-Trp as substrate after 15 mins by PDMAB-based assay
[19] = Fraction unbound in human plasma; format: ADME, cell-free
Procedure, shortened: (§5)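 Racemate incubated with plasma from preclinical species and humans. The unbound fraction of the (R)-enantiomer was determined.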

[20] = Fraction unbound in mouse plasma; format: ADME, cell-free; procedure, shortened: as §5
[21] = Intrinsic clearance in human microsomes; format: ADME, Microsome
[22] = Intrinsic clearance in mouse microsomes; format: ADME, Microsome
[23] = Apparent permeability across human Caco2 cells; format: ADME, cell-based; settings: Caco-2
[24] = molecular target: T1, Cytochrome P450 1A2 (Homo sapiens, UniProt P05177); experiment: Inhibition of CYP1A2 (unknown origin); format: ADME
T1 sequence (P05177 whole entry): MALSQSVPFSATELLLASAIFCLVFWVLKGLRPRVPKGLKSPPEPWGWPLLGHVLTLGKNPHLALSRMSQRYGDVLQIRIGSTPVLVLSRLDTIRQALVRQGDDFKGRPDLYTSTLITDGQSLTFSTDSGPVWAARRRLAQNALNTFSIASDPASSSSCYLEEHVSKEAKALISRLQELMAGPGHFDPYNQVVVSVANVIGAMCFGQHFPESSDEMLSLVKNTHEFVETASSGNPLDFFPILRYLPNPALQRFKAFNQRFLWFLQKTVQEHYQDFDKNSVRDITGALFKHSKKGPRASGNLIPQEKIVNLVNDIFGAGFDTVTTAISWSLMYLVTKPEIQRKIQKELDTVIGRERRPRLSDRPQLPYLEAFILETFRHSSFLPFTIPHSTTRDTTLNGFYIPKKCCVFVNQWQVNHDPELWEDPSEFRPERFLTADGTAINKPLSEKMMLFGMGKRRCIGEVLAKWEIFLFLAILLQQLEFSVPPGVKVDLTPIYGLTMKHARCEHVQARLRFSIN

[25] = molecular target: Cytochrome P450 2C9 (Homo sapiens, UniProt P11712); experiment: Inhibition of CYP2C9 (unknown origin); format: ADME
[26] = molecular target: Cytochrome P450 2C19 (Homo sapiens, UniProt P33261); experiment: Inhibition of CYP2C19 (unknown origin); format: ADME
[27] = molecular target: Cytochrome P450 2D6 (Homo sapiens, UniProt P10635); experiment: Inhibition of CYP2D6 (unknown origin); format: ADME
[28] = molecular target: Cytochrome P450 3A4 (Homo sapiens, UniProt P08684); experiment: Inhibition of CYP3A4 (unknown origin); format: ADME
[29] = Clearance in mouse; format: ADME, organism-based; settings: in vivo
[30] = Volume of distribution at steady state in mouse; format: ADME, organism-based; settings: in vivo, read-out: Vdss
Procedure, shortened: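 Single 1 mg/kg IV dose of the racemate to male CD-1 mice (n=3). The plasma active enantiomer was quantified by chiral LC-MS/MS, and Vss was taken from the plasma concentration–time profile.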

[31] = Half life in mouse; format: ADME, organism-based; settings: in vivo
[32] = Oral bioavailability in mouse at 5 mg/kg; format: ADME, organism-based; settings: in vivo
[33] = Oral bioavailability in mouse at 30 mg/kg; format: ADME, organism-based; settings: in vivo
[34] = Efflux ratio of apparent permeability across human Caco2 cells; format: ADME, cell-based; settings: Caco-2
[35] = Drug level in phosphate buffer saline at pH 7.4 treated with (R)-3-(5-fluoro-1H-indol-3-yl)pyrrolidine-2,5-dione after 48 hrs; procedure, shortened: as §1
[36] = test system: Plasma; experiment: Drug level in mouse plasma treated with (R)-3-(5-fluoro-1H-indol-3-yl)pyrrolidine-2,5-dione after 48 hrs; format: ADME, cell-free; procedure, shortened: as §1
[37] = test system: Plasma; experiment: Drug level in dog plasma treated with (R)-3-(5-fluoro-1H-indol-3-yl)pyrrolidine-2,5-dione after 48 hrs; format: ADME, cell-free, Canis lupus familiaris; procedure, shortened: as §1
[38] = test system: Plasma; experiment: Drug level in rat plasma treated with (R)-3-(5-fluoro-1H-indol-3-yl)pyrrolidine-2,5-dione after 48 hrs; format: ADME, cell-free; procedure, shortened: as §1
[39] = test system: Plasma; experiment: Drug level in dog acidified plasma treated with (R)-3-(5-fluoro-1H-indol-3-yl)pyrrolidine-2,5-dione after 48 hrs; format: ADME, cell-free, Canis lupus familiaris; procedure, shortened: as §1
[40] = test system: Cynomolgus monkey; experiment: Drug level in cynomolgus monkey treated with (R)-3-(5-fluoro-1H-indol-3-yl)pyrrolidine-2,5-dione at 10 mg/kg, po; format: ADME, organism-based, Macaca fascicularis; settings: in vivo; procedure, shortened: as §4

Indoleamine 2,3-dioxygenase 1 (Homo sapiens, UniProt P14902), sequence (P14902 whole entry): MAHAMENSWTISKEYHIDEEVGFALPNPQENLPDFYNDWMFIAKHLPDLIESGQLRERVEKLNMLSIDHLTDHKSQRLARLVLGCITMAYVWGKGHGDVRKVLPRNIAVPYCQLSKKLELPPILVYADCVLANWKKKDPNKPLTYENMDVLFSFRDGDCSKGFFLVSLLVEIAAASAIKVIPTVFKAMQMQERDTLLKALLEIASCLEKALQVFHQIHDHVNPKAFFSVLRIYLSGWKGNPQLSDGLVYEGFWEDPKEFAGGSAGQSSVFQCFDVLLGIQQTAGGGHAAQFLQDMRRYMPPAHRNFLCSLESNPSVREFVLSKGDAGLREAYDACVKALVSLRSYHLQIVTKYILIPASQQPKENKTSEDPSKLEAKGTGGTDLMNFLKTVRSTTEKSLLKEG
Cytochrome P450 3A4, sequence (P08684 whole entry): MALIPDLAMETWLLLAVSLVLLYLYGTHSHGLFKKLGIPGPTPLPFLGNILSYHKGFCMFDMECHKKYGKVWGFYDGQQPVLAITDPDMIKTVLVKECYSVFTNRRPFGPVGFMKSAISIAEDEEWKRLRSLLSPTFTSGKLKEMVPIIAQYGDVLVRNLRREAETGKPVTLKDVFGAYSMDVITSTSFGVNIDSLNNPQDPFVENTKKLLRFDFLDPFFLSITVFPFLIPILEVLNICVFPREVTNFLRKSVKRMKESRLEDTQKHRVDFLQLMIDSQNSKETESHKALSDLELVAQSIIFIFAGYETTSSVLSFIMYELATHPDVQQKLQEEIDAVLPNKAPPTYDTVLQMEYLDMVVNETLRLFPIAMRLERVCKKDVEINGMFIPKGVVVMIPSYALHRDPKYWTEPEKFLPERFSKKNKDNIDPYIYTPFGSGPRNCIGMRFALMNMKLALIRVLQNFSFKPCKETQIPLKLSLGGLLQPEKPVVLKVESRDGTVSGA
Cytochrome P450 2C9, sequence (P11712 whole entry): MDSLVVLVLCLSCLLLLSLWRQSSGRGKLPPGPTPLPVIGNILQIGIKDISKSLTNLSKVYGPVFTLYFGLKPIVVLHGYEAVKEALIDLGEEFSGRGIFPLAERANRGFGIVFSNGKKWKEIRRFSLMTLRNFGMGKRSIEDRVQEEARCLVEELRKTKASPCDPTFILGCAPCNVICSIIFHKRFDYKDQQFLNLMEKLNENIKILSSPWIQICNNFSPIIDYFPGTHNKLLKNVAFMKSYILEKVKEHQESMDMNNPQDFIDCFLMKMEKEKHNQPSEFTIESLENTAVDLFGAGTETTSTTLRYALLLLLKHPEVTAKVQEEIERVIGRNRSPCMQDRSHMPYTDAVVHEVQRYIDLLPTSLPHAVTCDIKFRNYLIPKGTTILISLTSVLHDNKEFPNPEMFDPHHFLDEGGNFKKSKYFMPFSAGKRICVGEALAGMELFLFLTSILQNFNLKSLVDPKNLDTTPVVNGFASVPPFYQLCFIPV
Cytochrome P450 2D6, sequence (P10635 whole entry): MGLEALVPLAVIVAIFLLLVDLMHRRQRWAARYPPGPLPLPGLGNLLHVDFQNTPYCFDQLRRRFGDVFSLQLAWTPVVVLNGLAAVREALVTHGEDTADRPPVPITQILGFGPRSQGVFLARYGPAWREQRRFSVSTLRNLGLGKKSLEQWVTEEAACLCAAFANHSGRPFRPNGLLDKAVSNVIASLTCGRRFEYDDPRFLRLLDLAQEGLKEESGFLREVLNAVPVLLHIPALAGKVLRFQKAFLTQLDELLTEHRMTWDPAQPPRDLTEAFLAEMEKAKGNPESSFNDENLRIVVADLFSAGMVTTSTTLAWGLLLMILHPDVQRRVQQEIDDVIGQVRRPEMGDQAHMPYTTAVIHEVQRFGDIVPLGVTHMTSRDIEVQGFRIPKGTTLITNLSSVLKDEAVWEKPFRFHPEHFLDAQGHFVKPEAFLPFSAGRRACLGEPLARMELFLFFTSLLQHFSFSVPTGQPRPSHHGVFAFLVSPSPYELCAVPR
Indoleamine 2,3-dioxygenase 1 (Mus musculus, UniProt P28776), sequence (P28776 whole entry): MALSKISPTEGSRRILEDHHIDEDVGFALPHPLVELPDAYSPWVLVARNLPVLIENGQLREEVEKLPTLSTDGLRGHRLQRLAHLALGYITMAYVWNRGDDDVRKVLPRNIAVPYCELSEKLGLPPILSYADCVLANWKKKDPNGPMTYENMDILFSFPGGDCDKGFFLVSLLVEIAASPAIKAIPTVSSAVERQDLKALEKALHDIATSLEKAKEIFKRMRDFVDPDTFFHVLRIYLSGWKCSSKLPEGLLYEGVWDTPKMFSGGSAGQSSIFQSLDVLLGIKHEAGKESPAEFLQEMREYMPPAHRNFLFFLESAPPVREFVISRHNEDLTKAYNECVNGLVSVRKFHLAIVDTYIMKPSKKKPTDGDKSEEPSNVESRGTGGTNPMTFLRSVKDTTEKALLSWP
Cytochrome P450 2C19, sequence (P33261 whole entry): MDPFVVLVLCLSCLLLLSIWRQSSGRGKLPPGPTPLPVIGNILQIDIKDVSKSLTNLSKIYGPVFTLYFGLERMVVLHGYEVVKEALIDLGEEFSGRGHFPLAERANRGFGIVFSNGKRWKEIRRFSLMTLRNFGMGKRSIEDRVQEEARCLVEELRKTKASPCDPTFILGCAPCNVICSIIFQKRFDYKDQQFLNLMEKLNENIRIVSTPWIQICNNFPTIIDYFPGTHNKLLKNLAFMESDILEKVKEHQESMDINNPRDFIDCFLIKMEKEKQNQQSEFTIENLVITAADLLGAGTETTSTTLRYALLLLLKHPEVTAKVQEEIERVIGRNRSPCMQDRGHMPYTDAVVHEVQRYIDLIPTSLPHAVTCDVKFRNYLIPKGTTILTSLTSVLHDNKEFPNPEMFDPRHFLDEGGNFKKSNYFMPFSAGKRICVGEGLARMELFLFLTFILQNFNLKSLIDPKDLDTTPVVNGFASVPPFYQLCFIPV

O=C1C[C@H](c2c[nH]c3ccc(F)cc23)C(=O)N1
pIC50 [1]: 5.14 | pIC50 [2]: 6.70 | remaining at 48 h [3]: 89% | remaining at 48 h [4]: 35% | remaining at 48 h [5]: 30% | remaining at 48 h [6]: 27% | remaining at 48 h [7]: 93.5% | fraction unbound at 48 h [8]: 0.449 | AUC(0-inf) [9]: 2270 ng·h/mL | AUC(0-inf) [10]: 696 ng·h/mL | AUC(0-inf) [11]: 6810 ng·h/mL | AUC [12]: 153 ng·h/mL | AUC [13]: 124 ng·h/mL | AUC [14]: 3516 ng·h/mL | Drug metabolism [15]: Metabolite_Detected | metabolised [16]: 39% | metabolised [17]: 61%

O=C1CC(c2c[nH]c3ccc(Cl)cc23)C(=O)N1 (centres undefined)
pIC50 [18]: 6.08

O=C1CC(c2c[nH]c3ccc(C(F)(F)F)cc23)C(=O)N1 (centres undefined)
pIC50 [18]: 5.01

O=C1C[C@H](c2c[nH]c3cc(Cl)c(F)cc23)C(=O)N1
pIC50 [18]: 6.24

O=C1C[C@@H](c2c[nH]c3cc(Cl)c(F)cc23)C(=O)N1
pIC50 [18]: < 4.30

O=C1C[C@@H](c2c[nH]c3ccccc23)C(=O)N1
pIC50 [18]: 4.08

O=C1CC(c2cccc3cc(Cl)ccc23)C(=O)N1 (centres undefined)
pIC50 [18]: < 4.30

N#Cc1ccc2[nH]cc(C3CC(=O)NC3=O)c2c1 (centres undefined)
pIC50 [18]: 5.92

O=C1C[C@H](c2c[nH]c3ccccc23)C(=O)N1
fraction unbound [19]: 0.43 | fraction unbound [20]: 0.55 | clearance [21]: < 10 µL/min/mg | clearance [22]: < 10 µL/min/mg | Papp [23]: 28 ×10⁻⁶ cm/s | pIC50 [24]: < 5.00 | pIC50 [25]: < 5.00 | pIC50 [26]: < 5.00 | pIC50 [27]: < 5.00 | pIC50 [28]: < 5.00 | clearance [29]: 15.6 mL/min/kg | Vd [30]: 1.2 L/kg | half-life [31]: 58.2 min | bioavailability [32]: 63% | bioavailability [33]: 65% | efflux ratio [34]: 0.77

O=C1C[C@@H](c2c[nH]c3ccc(F)cc23)C(=O)N1
Drug metabolism [35]: Metabolite detected | Drug metabolism [36]: Metabolite_Detected | Drug metabolism [37]: Metabolite_Detected | Drug metabolism [38]: Metabolite_Detected | Drug metabolism [39]: Metabolite_Detected | fraction unbound at 48 h [8]: 0.286 | Drug metabolism [40]: Metabolite_Detected

O=C1CC(c2cccc3ccc(Cl)cc23)C(=O)N1 (centres undefined)
pIC50 [18]: < 4.30

COc1ccc2c(C3CC(=O)NC3=O)c[nH]c2c1 (centres undefined)
pIC50 [18]: < 4.30

From ChEMBL document CHEMBL4052817 (J Med Chem, 2017)
